Measurements from ChEMBL document CHEMBL1629527, “In vitro antifungal activities of bis(alkylpyridinium)alkane compounds against pathogenic yeasts and molds” (Antimicrob Agents Chemother, 2010).
Converted amounts (≈) assume the structure as drawn.

Legend:
Candida tropicalis = experiment: Antifungal activity against Candida tropicalis after 24 to 72 hrs by broth microdilution method; assay type: functional
How it was run: (§1)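 Broth microdilution MIC per CLSI M27-A3 (yeasts) or M38-A2 (molds). RPMI 1640 with L-glutamine, without bicarbonate, buffered to pH 7.0 with 0.165 M MOPS. Final test range for the compounds was 0.175–87.5 μM. Incubation at 35°C with visual reading at 24–72 h. MIC was the lowest concentration giving 100% inhibition versus the growth control (azoles 50% or 100%, by organism). Each isolate was run in duplicate in two independent experiments.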

Candida parapsilosis = experiment: Antifungal activity against Candida parapsilosis after 24 to 72 hrs by broth microdilution method; assay type: functional; settings: Lodderomyces parapsilosis; how it was run: as §1
Candida dubliniensis = experiment: Antifungal activity against Candida dubliniensis after 24 to 72 hrs by broth microdilution method; assay type: functional; how it was run: as §1
Cryptococcus neoformans = experiment: Antifungal activity against Cryptococcus neoformans after 24 to 72 hrs by broth microdilution method; assay type: functional; how it was run: as §1
Pichia kudriavzevii = experiment: Antifungal activity against Candida krusei after 24 to 72 hrs by broth microdilution method; assay type: functional; how it was run: as §1
[1] = tested on: Meyerozyma guilliermondii; experiment: Antifungal activity against Candida guilliermondii after 24 to 72 hrs by broth microdilution method; assay type: functional; how it was run: as §1
[2] = tested on: Cryptococcus gattii species complex; experiment: Antifungal activity against Cryptococcus gattii after 24 to 72 hrs by broth microdilution method; assay type: functional, Cryptococcus bacillisporus; how it was run: as §1
Candida albicans = experiment: Antifungal activity against Candida albicans after 24 to 72 hrs by broth microdilution method; assay type: functional
How it was run: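 CLSI M27-A3 broth microdilution for yeasts in RPMI 1640 with L-glutamine and no bicarbonate, buffered with 0.165 M MOPS to pH 7.0. Compounds were dissolved in water and tested at 0.175–87.5 μM final, 35°C. MIC was read visually at 24–72 h as 100% inhibition versus growth control. For MFC, 30 μl from clear wells went onto SDA at 35°C for 48–72 h, reading the lowest concentration without colonies. Duplicates, two independent runs.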

Clavispora lusitaniae = experiment: Antifungal activity against Candida lusitaniae after 24 to 72 hrs by broth microdilution method; assay type: functional; how it was run: as §1
Nakaseomyces glabratus = experiment: Antifungal activity against Candida glabrata after 24 to 72 hrs by broth microdilution method; assay type: functional; how it was run: as §1

Row | SMILES | MIC (Candida tropicalis) | MIC50 (Candida tropicalis) | MIC90 (Candida tropicalis) | MIC (Candida parapsilosis) | MIC50 (Candida parapsilosis) | MIC90 (Candida parapsilosis) | MIC (Candida dubliniensis) | MIC50 (Candida dubliniensis) | MIC90 (Candida dubliniensis) | MIC (Cryptococcus neoformans) | MIC50 (Cryptococcus neoformans) | MIC90 (Cryptococcus neoformans) | MIC (Pichia kudriavzevii) | MIC50 (Pichia kudriavzevii) | MIC90 (Pichia kudriavzevii) | MIC [1] | MIC50 [1] | MIC90 [1] | MIC [2] | MIC50 [2] | other results
1 | CCC(C)n1ncn(-c2ccc(N3CCN(c4ccc(OCC5COC(Cn6cncn6)(c6ccc(Cl)cc6Cl)O5)cc4)CC3)cc2)c1=O (stereo not given) [ITRACONAZOLE] | 0.11 µg/mL (≈ 0.156 µM) | 0.125 µg/mL (≈ 0.177 µM) | 0.25 µg/mL (≈ 0.354 µM) | 0.07 µg/mL (≈ 0.0992 µM) | 0.06 µg/mL (≈ 0.085 µM) | 0.125 µg/mL (≈ 0.177 µM) | 0.028 µg/mL (≈ 0.0397 µM) | 0.03 µg/mL (≈ 0.0425 µM) | 0.06 µg/mL (≈ 0.085 µM) | 0.06 µg/mL (≈ 0.085 µM) | 0.06 µg/mL (≈ 0.085 µM) | 0.125 µg/mL (≈ 0.177 µM) | 0.33 µg/mL (≈ 0.468 µM) | 0.25 µg/mL (≈ 0.354 µM) | 0.5 µg/mL (≈ 0.709 µM) | 0.5 µg/mL (≈ 0.709 µM) | 0.5 µg/mL (≈ 0.709 µM) | 1 µg/mL (≈ 1.42 µM) | 0.07 µg/mL (≈ 0.0992 µM) | 0.06 µg/mL (≈ 0.085 µM) | MIC90 [2]: 0.125 µg/mL (≈ 0.177 µM); MIC (Candida albicans): 0.07 µg/mL (≈ 0.0992 µM); MIC50 (Candida albicans): 0.04 µg/mL (≈ 0.0567 µM); MIC90 (Candida albicans): 0.09 µg/mL (≈ 0.128 µM); MIC (Clavispora lusitaniae): 0.09 µg/mL (≈ 0.128 µM); MIC50 (Clavispora lusitaniae): 0.06 µg/mL (≈ 0.085 µM); MIC90 (Clavispora lusitaniae): 0.25 µg/mL (≈ 0.354 µM); MIC (Nakaseomyces glabratus): 1.15 µg/mL (≈ 1.63 µM); MIC50 (Nakaseomyces glabratus): 0.5 µg/mL (≈ 0.709 µM); MIC90 (Nakaseomyces glabratus): 16 µg/mL (≈ 22.7 µM)
2 | CC[C@@H]([C@H](C)O)n1ncn(-c2ccc(N3CCN(c4ccc(OC[C@@H]5CO[C@@](Cn6cncn6)(c6ccc(F)cc6F)C5)cc4)CC3)cc2)c1=O [POSACONAZOLE] | 0.061 µg/mL (≈ 0.087 µM) | 0.06 µg/mL (≈ 0.0856 µM) | 0.25 µg/mL (≈ 0.357 µM) | 0.049 µg/mL (≈ 0.0699 µM) | 0.06 µg/mL (≈ 0.0856 µM) | 0.06 µg/mL (≈ 0.0856 µM) | 0.014 µg/mL (≈ 0.02 µM) | 0.008 µg/mL (≈ 0.0114 µM) | 0.03 µg/mL (≈ 0.0428 µM) | 0.07 µg/mL (≈ 0.0999 µM) | 0.06 µg/mL (≈ 0.0856 µM) | 0.125 µg/mL (≈ 0.178 µM) | 0.18 µg/mL (≈ 0.257 µM) | 0.125 µg/mL (≈ 0.178 µM) | 0.25 µg/mL (≈ 0.357 µM) | 0.14 µg/mL (≈ 0.2 µM) | 0.125 µg/mL (≈ 0.178 µM) | 0.25 µg/mL (≈ 0.357 µM) | 0.04 µg/mL (≈ 0.0571 µM) | 0.03 µg/mL (≈ 0.0428 µM) | MIC90 [2]: 0.06 µg/mL (≈ 0.0856 µM); MIC (Candida albicans): 0.04 µg/mL (≈ 0.0571 µM); MIC50 (Candida albicans): 0.02 µg/mL (≈ 0.0285 µM); MIC90 (Candida albicans): 0.18 µg/mL (≈ 0.257 µM); MIC (Clavispora lusitaniae): 0.015 µg/mL (≈ 0.0214 µM); MIC50 (Clavispora lusitaniae): 0.016 µg/mL (≈ 0.0228 µM); MIC90 (Clavispora lusitaniae): 0.03 µg/mL (≈ 0.0428 µM); MIC (Nakaseomyces glabratus): 1.23 µg/mL (≈ 1.76 µM); MIC50 (Nakaseomyces glabratus): 1 µg/mL (≈ 1.43 µM); MIC90 (Nakaseomyces glabratus): 8 µg/mL (≈ 11.4 µM)
3 | C[C@@H](c1ncncc1F)[C@](O)(Cn1cncn1)c1ccc(F)cc1F [VORICONAZOLE] | 0.07 µg/mL (≈ 0.2 µM) | 0.125 µg/mL (≈ 0.358 µM) | 0.25 µg/mL (≈ 0.716 µM) | 0.043 µg/mL (≈ 0.123 µM) | 0.06 µg/mL (≈ 0.172 µM) | 0.06 µg/mL (≈ 0.172 µM) | 0.011 µg/mL (≈ 0.0315 µM) | 0.008 µg/mL (≈ 0.0229 µM) | 0.016 µg/mL (≈ 0.0458 µM) | 0.04 µg/mL (≈ 0.115 µM) | 0.03 µg/mL (≈ 0.0859 µM) | 0.125 µg/mL (≈ 0.358 µM) | 0.41 µg/mL (≈ 1.17 µM) | 0.25 µg/mL (≈ 0.716 µM) | 1 µg/mL (≈ 2.86 µM) | 0.124 µg/mL (≈ 0.355 µM) | 0.125 µg/mL (≈ 0.358 µM) | 0.25 µg/mL (≈ 0.716 µM) | 0.05 µg/mL (≈ 0.143 µM) | 0.06 µg/mL (≈ 0.172 µM) | MIC90 [2]: 0.06 µg/mL (≈ 0.172 µM); MIC (Candida albicans): 0.04 µg/mL (≈ 0.115 µM); MIC50 (Candida albicans): 0.01 µg/mL (≈ 0.0286 µM); MIC90 (Candida albicans): 0.17 µg/mL (≈ 0.487 µM); MIC (Clavispora lusitaniae): 0.02 µg/mL (≈ 0.0573 µM); MIC50 (Clavispora lusitaniae): 0.03 µg/mL (≈ 0.0859 µM); MIC90 (Clavispora lusitaniae): 0.16 µg/mL (≈ 0.458 µM); MIC (Nakaseomyces glabratus): 0.41 µg/mL (≈ 1.17 µM); MIC50 (Nakaseomyces glabratus): 0.25 µg/mL (≈ 0.716 µM); MIC90 (Nakaseomyces glabratus): 4 µg/mL (≈ 11.5 µM)
